Data published in ChEMBL document CHEMBL6083228, “A novel hydrophobic tag leads to the efficient degradation of programmed death-ligand 1” (RSC Med Chem, 2024).
The source made the active and inactive calls. No cut-off for these calls is given here.

Experiments:
NCI-H460 [1] = experiment: Cytotoxicity against human NCI-H460 cells at 0.5 to 10 uM incubated for 24 to 72 hrs by MTT assay; assay type: functional, cell-based; conditions: dose 0.5-10 µM, time 24-72 hrs
How it was run: (§1)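 NCI-H460 cells seeded at 4×10^3 per well in complete RPMI-1640 (10% FBS, 37 °C, 5% CO2), left 24 h, then given DMSO or compound in DMSO. MTT (5 mg mL⁻¹ in PBS) added after 24, 48 and 72 h exposure, 4 h further; formazan dissolved in isopropanol, absorbance at 570 nm. Triplicate; viability relative to DMSO group (100%).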

[2] = target: Programmed cell death 1 ligand 1 (Homo sapiens) (UniProt Q9NZQ7); experiment: Induction of hydrophobic tag tethering degradation of PD-L1 in human NCI-H460 cells at 10 uM by Western blot analysis; assay type: cell-based
How it was run: (§2)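 Cells seeded at 1×10^6 per well, incubated overnight, then exposed to DMSO or compound for 24 h. RIPA lysates were denatured at 100 °C for 15 min in SDS-PAGE loading buffer and run on 10% SDS-PAGE. Blots were probed overnight at 4 °C with anti-PD-L1 (1:1000), then a secondary (1:5000), with ECL detection. Bands were semi-quantified by densitometry.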

[3] = target: Programmed cell death 1 ligand 1 (Homo sapiens) (UniProt Q9NZQ7); experiment: Induction of hydrophobic tag tethering degradation of PD-L1 in human HT-1080 cells incubated for 24 hrs by Western blot analysis; assay type: cell-based; conditions: dose 1-10 µM; how it was run: as §2
[4] = target: Programmed cell death 1 ligand 1 (Homo sapiens) (UniProt Q9NZQ7); experiment: Induction of hydrophobic tag tethering degradation of PD-L1 in human NCI-H460 cells by immunofluorescence analysis; assay type: cell-based
How it was run: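 NCI-H460 cells exposed to compound at various concentrations were fixed in 4% paraformaldehyde for 15 min at room temperature and blocked with 0.5% BSA for 1 h. Anti-PD-L1 (1:200) was applied overnight at 4 °C, then Alexa Fluor 555 donkey anti-rabbit (1:1000) for 30 min in the dark. Nuclei were stained with DAPI and cells imaged by confocal microscopy.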

[5] = target: Programmed cell death 1 ligand 1 (Homo sapiens) (UniProt Q9NZQ7); experiment: Induction of hydrophobic tag tethering degradation of PD-L1 in human NCI-H460 cells at 10 uM incubated for 24 hrs by Western blot analysis; assay type: cell-based; how it was run: as §2
[6] = target: Programmed cell death 1 ligand 1 (Homo sapiens) (UniProt Q9NZQ7); experiment: Induction of hydrophobic tag tethering degradation of PD-L1 in human NCI-H460 cells at 10 uM incubated for 24 hrs in presence of MG132 by Western blot analysis; assay type: cell-based
[7] = target: Programmed cell death 1 ligand 1 (Homo sapiens) (UniProt Q9NZQ7); experiment: Induction of hydrophobic tag tethering degradation of PD-L1 in human NCI-H460 cells incubated for 24 hrs by Western blot analysis; assay type: cell-based; conditions: dose 1-10 µM; how it was run: as §2
NCI-H460 [8] = experiment: Cytotoxicity against human NCI-H460 cells at 10 uM incubated for 24 to 72 hrs by MTT assay; assay type: functional, cell-based; conditions: time 24-72 hrs; how it was run: as §1
[9] = target: Programmed cell death 1 ligand 1 (Homo sapiens) (UniProt Q9NZQ7); experiment: Induction of hydrophobic tag tethering degradation of PD-L1 in human NCI-H460 cells at 1 to 10 uM incubated for 24 hrs by Western blot analysis; assay type: cell-based; conditions: dose 1-10 µM; how it was run: as §2

Sequence of Programmed cell death 1 ligand 1 (Homo sapiens) (Q9NZQ7 whole entry): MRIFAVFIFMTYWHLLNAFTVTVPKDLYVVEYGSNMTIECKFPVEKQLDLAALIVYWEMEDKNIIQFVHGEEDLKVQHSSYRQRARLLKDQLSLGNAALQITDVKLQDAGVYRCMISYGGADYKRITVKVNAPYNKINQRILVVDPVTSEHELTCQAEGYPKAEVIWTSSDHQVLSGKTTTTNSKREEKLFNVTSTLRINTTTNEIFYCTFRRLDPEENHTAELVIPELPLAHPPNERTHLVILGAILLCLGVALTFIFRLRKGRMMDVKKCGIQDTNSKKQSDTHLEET

Cc1c(-c2ccccc2)cccc1-c1ccc(CNCCOCCOCCC(=O)NN2CCN(C(c3ccc(F)cc3)c3ccc(F)cc3)CC2)cn1
Activity (NCI-H460 [1]): Not active; Exhibited Almost No Cytotoxicity
Activity [2]: Time-dependent-effect; Almost No Degradation Activity Observed For 72 Hrs
Activity [3]: Dose-dependent-effect
Activity [4]: Dose-dependent-effect
Activity [5]: Active
Activity [6]: Not active; Result Indicates That Degradation Of Pd-L1 Occurs Through Proteosome Pathway
Activity [7]: Dose-dependent-effect

Cc1c(COc2ccc(CNCCOCCOCCOCCOCCOCCC(=O)NC(C3CCCCC3)C3CCCCC3)cn2)cccc1-c1ccccc1
Activity [5]: inactive

Cc1c(COc2ccc(CNCCOCCOCCC(=O)NN3CCN(C(c4ccc(F)cc4)c4ccc(F)cc4)CC3)cn2)cccc1-c1ccccc1
Activity (NCI-H460 [8]): Active; Exhibited Mild Cytotoxicity
Activity [5]: Active
Activity [7]: Dose-dependent-effect

Cc1c(-c2ccccc2)cccc1-c1ccc(CNCCOCCOCCC(=O)NC(c2ccccc2)c2ccccc2)cn1
Activity [5]: inactive

Cc1c(-c2ccccc2)cccc1-c1ccc(CNCCOCCOCCOCCOCCC(=O)NC(c2ccc(F)cc2)c2ccc(F)cc2)cn1
Activity [5]: inactive

Cc1c(COc2ccc(CNCCOCCOCCC(=O)NC(c3ccccc3)c3ccc(C(F)(F)F)cc3)cn2)cccc1-c1ccccc1 (centres undefined)
Activity [5]: inactive

Cc1c(COc2ccc(CNCCOCCOCCOCCOCCOCCC(=O)NC34CC5CC(CC(C5)C3)C4)cn2)cccc1-c1ccccc1
Activity [5]: Active

Cc1c(-c2ccccc2)cccc1-c1ccc(CNCCOCCOCCC(=O)NC(c2ccc(F)cc2)c2ccc(F)cc2)cn1
Activity [5]: inactive

Cc1c(COc2ccc(CNCCOCCOCCOCCC(=O)NC(C3CCCCC3)C3CCCCC3)cn2)cccc1-c1ccccc1
Activity [5]: inactive

Cc1c(COc2ccc(CNCCOCCOCCOCCOCCC(=O)NC34CC5CC(CC(C5)C3)C4)cn2)cccc1-c1ccccc1
Activity [5]: inactive

Cc1c(-c2ccccc2)cccc1-c1ccc(CNCCOCCOCCOCCC(=O)NC(c2ccc(F)cc2)c2ccc(F)cc2)cn1
Activity [5]: inactive

Cc1c(COc2ccc(CNCCOCCOCCOCCOCCOCCC(=O)NC(c3ccccc3)c3ccccc3)cn2)cccc1-c1ccccc1
Activity [5]: inactive

Cc1c(COc2ccc(CNCCOCCOCCOCCC(=O)NN3CCN(C(c4ccc(F)cc4)c4ccc(F)cc4)CC3)cn2)cccc1-c1ccccc1
Activity [5]: inactive

Cc1c(COc2ccc(CNCCOCCOCCOCCOCCC(=O)NC(c3ccccc3)c3ccccc3)cn2)cccc1-c1ccccc1
Activity [5]: Active

Cc1c(COc2ccc(CNCCOCCOCCOCCOCCC(=O)NN3CCN(C(c4ccc(F)cc4)c4ccc(F)cc4)CC3)cn2)cccc1-c1ccccc1
Activity [5]: inactive

Cc1c(-c2ccccc2)cccc1-c1ccc(CNCCOCCOCCOCCC(=O)NC(c2ccccc2)c2ccccc2)cn1
Activity [5]: Active

Cc1c(-c2ccccc2)cccc1-c1ccc(CNCCOCCOCCOCCOCCC(=O)NC(c2ccccc2)c2ccc(C(F)(F)F)cc2)cn1 (centres undefined)
Activity [5]: inactive

Cc1c(-c2ccccc2)cccc1-c1ccc(CNCCOCCOCCOCCC(=O)NN2CCN(C(c3ccc(F)cc3)c3ccc(F)cc3)CC2)cn1
Activity (NCI-H460 [1]): Not active; Exhibited Almost No Cytotoxicity
Activity [2]: Time-dependent-effect; Almost No Degradation Activity Observed For 72 Hrs
Activity [3]: Dose-dependent-effect
Activity [4]: Dose-dependent-effect
Activity [5]: Active
Activity [6]: Not active; Result Indicates That Degradation Of Pd-L1 Occurs Through Proteosome Pathway
Activity [7]: Dose-dependent-effect

Cc1c(COc2ccc(CNCCOCCOCCOCCC(=O)NC34CC5CC(CC(C5)C3)C4)cn2)cccc1-c1ccccc1
Activity [5]: inactive

Cc1c(COc2ccc(CNCCOCCOCCC(=O)NC(c3ccccc3)c3ccccc3)cn2)cccc1-c1ccccc1
Activity [9]: Active; Exhibited Mild Degradation Potency
Activity [5]: Active

Cc1c(COc2ccc(CNCCOCCOCCOCCOCCC(=O)NC(C3CCCCC3)C3CCCCC3)cn2)cccc1-c1ccccc1
Activity [5]: inactive

Cc1c(COc2ccc(CNCCOCCOCCOCCC(=O)NC(c3ccccc3)c3ccccc3)cn2)cccc1-c1ccccc1
Activity [9]: Active; Exhibited Mild Degradation Potency
Activity [5]: Active

Cc1c(COc2ccc(CNCCOCCOCCC(=O)NC34CC5CC(CC(C5)C3)C4)cn2)cccc1-c1ccccc1
Activity [5]: inactive

Cc1c(COc2ccc(CNCCOCCOCCOCCOCCOCCC(=O)NCCNC(=O)C(C)c3ccc(CC(C)C)cc3)cn2)cccc1-c1ccccc1 (centres undefined)
Activity [5]: inactive

Cc1c(-c2ccccc2)cccc1-c1ccc(CNCCOCCOCCC(=O)NC(c2ccccc2)c2ccc(C(F)(F)F)cc2)cn1 (centres undefined)
Activity [5]: inactive

Cc1c(COc2ccc(CNCCOCCOCCC(=O)NC(C3CCCCC3)C3CCCCC3)cn2)cccc1-c1ccccc1
Activity [5]: inactive

Cc1c(COc2ccc(CNCCOCCOCCOCCOCCC(=O)NCCNC(=O)C(C)c3ccc(CC(C)C)cc3)cn2)cccc1-c1ccccc1 (centres undefined)
Activity [5]: inactive

Cc1c(COc2ccc(CNCCOCCOCCOCCC(=O)NCCNC(=O)C(C)c3ccc(CC(C)C)cc3)cn2)cccc1-c1ccccc1 (centres undefined)
Activity [5]: inactive

Cc1c(-c2ccccc2)cccc1-c1ccc(CNCCOCCOCCOCCC(=O)NC(c2ccccc2)c2ccc(C(F)(F)F)cc2)cn1 (centres undefined)
Activity [5]: inactive

Cc1c(COc2ccc(CNCCOCCOCCC(=O)NCCNC(=O)C(C)c3ccc(CC(C)C)cc3)cn2)cccc1-c1ccccc1 (centres undefined)
Activity [5]: inactive

Cc1c(-c2ccccc2)cccc1-c1ccc(CNCCOCCOCCOCCOCCC(=O)NC(c2ccccc2)c2ccccc2)cn1
Activity [5]: Active

Cc1c(COc2ccc(CNCCOCCOCCOCCOCCC(=O)NC(c3ccccc3)c3ccc(C(F)(F)F)cc3)cn2)cccc1-c1ccccc1 (centres undefined)
Activity [5]: inactive

Cc1c(-c2ccccc2)cccc1-c1ccc(CNCCOCCOCCOCCOCCC(=O)NN2CCN(C(c3ccc(F)cc3)c3ccc(F)cc3)CC2)cn1
Activity [5]: inactive
